Measured values as given in ChEMBL document CHEMBL1123993, “2(1H)-quinolinones with cardiac stimulant activity. 1. Synthesis and biological activities of (six-membered heteroaryl)-substituted derivatives” (1988).

Key:
Canis familiaris [1] = assay: Percentage increase in dP/dt maximum observed with 4-[4-[2-(1,1-dioxo-2-isothiazolidinyl)-ethyl]-[…] (50 ug/Kg) in dog; type: functional, Canis lupus familiaris
Outline: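 Standard quinazoline inotrope given iv at 50 µg/kg to anesthetized dogs before each test compound. Left ventricular pressure recorded by Millar catheter via the carotid artery and differentiated to dP/dt max. Response expressed as % increase in dP/dt max; individual values taken from a typical test run.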

Canis familiaris [2] = assay: Inotropic activity measured as % increase in dP/dt maximum in Anesthetized dog at the dose of 50 ug/Kg administered intravenously; type: functional, Canis lupus familiaris
Outline: (§1)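 Anesthetized dogs. LVP recorded via Millar catheter passed into the left ventricle through the carotid artery, differentiated to dP/dt max. After 0.75 h equilibration, compound given iv in 0.9% saline 0.5 h after a standard quinazoline inotrope (50 µg/kg). Cycle repeated once control levels returned, at least 0.5 h between doses. Reported as % increase in dP/dt max; relative potency normalised by dose to the standard in the same dog.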

Canis familiaris [3] = assay: Decrease in QA interval in Conscious dog (n=4) 1 hr after a dose of 1 mg / Kg was administered per orally; type: functional, Canis lupus familiaris; design: unit not given beside the values
Outline: (§2)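 Conscious dogs (n = 4) given test substance as a solution by oral gavage. QA interval (ms from ECG R wave to arterial pressure pulse upstroke) recorded by computer every 0.16 h, from 0.5 h predose to 4 h postdose. Each time-point value is the mean of six consecutive 8-s sets. Reported as decrease from mean predose control.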

Canis familiaris [4] = assay: Decrease in QA interval in Conscious dog(n=4) 3h after a dose of 1 mg/kg was administered per orally
Canis familiaris [5] = assay: Decrease in QA interval in Conscious dog(n=4) 3h after a dose of 1 ug/kg was administered per orally; type: functional, Canis lupus familiaris; settings: in the assay text read “1 mg/kg” for “1 ug/kg”; outline: as §2
Canis familiaris [6] = assay: Inotropic activity measured as % increase in dP/dt maximum in Anesthetized dog at the dose of 12.5 ug/Kg administered intravenously; type: functional, Canis lupus familiaris; outline: as §1
Canis familiaris [7] = assay: Decrease in QA interval in Conscious dog (n=4) 1 hr after a dose of 0.5 mg / Kg was administered per orally; type: functional, Canis lupus familiaris; outline: as §2
Canis familiaris [8] = assay: Inotropic activity measured as % increase in dP/dt maximum in Anesthetized dog at the dose of 250 ug/Kg administered intravenously; type: functional, Canis lupus familiaris; outline: as §1
Canis familiaris [9] = assay: Decrease in QA interval in Conscious dog (n=4) 1 hr after a dose of 2 mg/Kg was administered per orally; type: functional, Canis lupus familiaris; outline: as §2
Canis familiaris [10] = assay: Decrease in QA interval in Conscious dog(n=4) 3h after a dose of 2 mg/Kg was administered per orally; type: functional, Canis lupus familiaris; outline: as §2
Canis familiaris [11] = assay: Decrease in QA interval in Conscious dog(n=4) 3h after a dose of 1 mg/Kg was administered per orally; type: functional, Canis lupus familiaris; outline: as §2
Canis familiaris [12] = assay: Decrease in QA interval in Conscious dog (n=4) 3h after a dose of 1 ug/Kg was administered per orally; type: functional, Canis lupus familiaris; settings: in the assay text read “1 mg/Kg” for “1 ug/Kg”; outline: as §2
Canis familiaris [13] = assay: Decrease in QA interval in Conscious dog (n=4) 1 hr after a dose of 1 mg/Kg was administered per orally
Canis familiaris [14] = assay: Inotropic activity measured as % increase in dP/dt maximum in Anesthetized dog at the dose of 25 ug/Kg administered intravenously; type: functional, Canis lupus familiaris; outline: as §1
Canis familiaris [15] = assay: Decrease in QA interval in Conscious dog (n=4) 1 hr after a dose of 0.25 mg/Kg was administered per orally; type: functional, Canis lupus familiaris; outline: as §2
Canis familiaris [16] = assay: Decrease in QA interval in Conscious dog (n=4) 3h after a dose of 0.25 mg/Kg was administered per orally; type: functional, Canis lupus familiaris; outline: as §2

## Cc1ccc(-c2cc(Br)c3nc(O)ccc3c2)c(C)n1
Canis familiaris [1]
  Relative potency: 0.7
Canis familiaris [2]
  dP/dt: 41%

## Cc1cc(O)nc2ccc(-c3cccnc3)cc12
Canis familiaris [1]
  Relative potency: 0.7
Canis familiaris [2]
  dP/dt: 39%

## Oc1ccc2cc(-c3cncnc3)ccc2n1
Canis familiaris [1]
  Relative potency: 1.1
Canis familiaris [2]
  dP/dt: 44%
Canis familiaris [3]
  Decrease: 3
Canis familiaris [4]
  Decrease: 1

## Oc1ccc2cc(-c3ccncn3)ccc2n1
Canis familiaris [1]
  Relative potency: 1.2
Canis familiaris [2]
  dP/dt: 38%
Canis familiaris [3]
  Decrease: 6
Canis familiaris [5]
  Decrease: 2

## Cc1ccc(-c2ccc3c(c2)CCC(=O)N3)c(C)n1
Canis familiaris [1]
  Relative potency: 0.8
Canis familiaris [2]
  dP/dt: 32%

## Oc1ccc2cc(-c3ccnnc3)ccc2n1
Canis familiaris [1]
  Relative potency: 1.3
Canis familiaris [2]
  dP/dt: 43%

## Cc1ccc(-c2cc(O)c3nc(O)ccc3c2)c(C)n1
Canis familiaris [1]
  Relative potency: <0.1
Canis familiaris [2]
  dP/dt: 19%

## Nc1cc2cc(-c3cccnc3)ccc2nc1O
Canis familiaris [1]
  Relative potency: 0.9
Canis familiaris [2]
  dP/dt: 63%

## Cc1cc(-c2cccnc2)cc2ccc(O)nc12
Canis familiaris [1]
  Relative potency: 9
Canis familiaris [6]
  dP/dt: 112%
Canis familiaris [7]
  Decrease: 16
Canis familiaris [5]
  Decrease: 20

## CSc1ccc(C(=O)c2[nH]c(=O)[nH]c2C)cc1 [ENOXIMONE]
Canis familiaris [1]
  Relative potency: 0.013
Canis familiaris [8]
  dP/dt: 32%

## Oc1ccc2cc(-c3ccccn3)ccc2n1
Canis familiaris [1]
  Relative potency: 0.3
Canis familiaris [8]
  dP/dt: 62%
Canis familiaris [9]
  Decrease: 2
Canis familiaris [10]
  Decrease: 1

## Cc1ccc(-c2cc(C)c3nc(O)ccc3c2)c(C)n1
Canis familiaris [1]
  Relative potency: 4.3
Canis familiaris [6]
  dP/dt: 43%
Canis familiaris [3]
  Decrease: 21
Canis familiaris [4]
  Decrease: 19

## CCc1cc(-c2ccc(C)nc2C)cc2ccc(O)nc12
Canis familiaris [1]
  Relative potency: 1
Canis familiaris [2]
  dP/dt: 35%

## CSc1cc(-c2ccc(C)nc2C)cc2ccc(O)nc12
Canis familiaris [1]
  Relative potency: 0.5
Canis familiaris [2]
  dP/dt: 20

## Oc1ccc2ccc(-c3cccnc3)cc2n1
Canis familiaris [1]
  Relative potency: 0.2
Canis familiaris [2]
  dP/dt: 6%

## Oc1ccc2cc(-c3cccnc3)ccc2n1
Canis familiaris [1]
  Relative potency: 1.3
Canis familiaris [2]
  dP/dt: 54%
Canis familiaris [3]
  Decrease: 14
Canis familiaris [11]
  Decrease: 7

## O=C1CCc2cc(-c3cccnc3)ccc2N1
Canis familiaris [1]
  Relative potency: 1.1
Canis familiaris [2]
  dP/dt: 41%
Canis familiaris [12]
  Decrease: 7
Canis familiaris [13]
  Decrease: 10

## Cc1ccncc1-c1ccc2nc(O)ccc2c1
Canis familiaris [1]
  Relative potency: 1.3
Canis familiaris [2]
  dP/dt: 21%

## Cc1ccc(-c2cc(C(C)C)c3nc(O)ccc3c2)c(C)n1
Canis familiaris [1]
  Relative potency: 0.4
Canis familiaris [2]
  dP/dt: 16%

## Cc1ncccc1-c1ccc2nc(O)ccc2c1
Canis familiaris [1]
  Relative potency: 1.7
Canis familiaris [2]
  dP/dt: 74%

## Oc1ccc2cc(-c3ccncc3)ccc2n1
Canis familiaris [1]
  Relative potency: 0.9
Canis familiaris [2]
  dP/dt: 51%
Canis familiaris [3]
  Decrease: 13
Canis familiaris [11]
  Decrease: 8

## Nc1ccc(-c2ccc3nc(O)ccc3c2)cn1
Canis familiaris [1]
  Relative potency: 0.8
Canis familiaris [2]
  dP/dt: 30%

## Cc1cc2nc(O)ccc2cc1-c1cccnc1
Canis familiaris [1]
  Relative potency: 0.2
Canis familiaris [8]
  dP/dt: 51%

## Oc1ccc2cc(-c3cccnn3)ccc2n1
Canis familiaris [1]
  Relative potency: 0.7
Canis familiaris [2]
  dP/dt: 32%
Canis familiaris [3]
  Decrease: 8
Canis familiaris [5]
  Decrease: 5

## Cc1ccc(-c2ccc3nc(O)ccc3c2)c(C)n1
Canis familiaris [1]
  Relative potency: 1.4
Canis familiaris [2]
  dP/dt: 37%
Canis familiaris [3]
  Decrease: 6
Canis familiaris [5]
  Decrease: 5

## COc1ccc(-c2ccc3nc(O)ccc3c2)cn1
Canis familiaris [1]
  Relative potency: 0.3
Canis familiaris [2]
  dP/dt: 11%

## N#Cc1cc2cc(-c3cccnc3)ccc2nc1O
Canis familiaris [1]
  Relative potency: 0.9
Canis familiaris [2]
  dP/dt: 46%

## Cc1ccc(-c2ccc3nc(O)ccc3c2)cn1
Canis familiaris [1]
  Relative potency: 1.3
Canis familiaris [2]
  dP/dt: 46%

## COc1cc(-c2ccc(C)nc2C)cc2ccc(O)nc12
Canis familiaris [1]
  Relative potency: 0.4
Canis familiaris [2]
  dP/dt: 11%

## Cc1[nH]c(=O)c(C#N)cc1-c1ccncc1 [MILRINONE]
Canis familiaris [1]
  Relative potency: 1.6
Canis familiaris [14]
  dP/dt: 46%
Canis familiaris [15]
  Decrease: 13
Canis familiaris [16]
  Decrease: 7

## Oc1ccc2c(-c3cccnc3)cccc2n1
Canis familiaris [1]
  Relative potency: 0.9
Canis familiaris [2]
  dP/dt: 44%
Canis familiaris [3]
  Decrease: 9
Canis familiaris [5]
  Decrease: 4

## Oc1ccc2cc(-c3ncccn3)ccc2n1
Canis familiaris [1]
  Relative potency: 0.7
Canis familiaris [2]
  dP/dt: 28%
Canis familiaris [3]
  Decrease: 4
Canis familiaris [5]
  Decrease: 4

## O=[N+]([O-])c1cc2cc(-c3cccnc3)ccc2nc1O
Canis familiaris [1]
  Relative potency: 0.6
Canis familiaris [2]
  dP/dt: 39%
